Results from ChEMBL document CHEMBL1240474, “Pharmacological evaluation and characterizations of newly synthesized 1,2,4-triazoles” (2010).
In brackets after ≈: the same amount, converted by molar mass.

Assays:
Format in all cases: functional
Escherichia coli = assay: Antibacterial activity against Escherichia coli MTCC 443 by broth microdilution method
Procedure, shortened: (§1)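 Serial dilutions in Mueller Hinton broth, drugs diluted in DMSO from a 2000 µg/ml stock, inoculum adjusted by turbidity to 10⁸ CFU/ml, ampicillin as reference. Primary screen at 500, 250 and 125 µg/ml; actives retested at 100 down to 1.5625 µg/ml. Incubated overnight at 37 °C.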

[1] = test system: Mycobacterium tuberculosis; assay: Antimycobacterial activity against Mycobacterium tuberculosis H37Rv at MIC concentration after up to 28 days
Streptococcus pyogenes = assay: Antibacterial activity against Streptococcus pyogenes MTCC 442 by broth microdilution method; procedure, shortened: as §1
Pseudomonas aeruginosa = assay: Antibacterial activity against Pseudomonas aeruginosa MTCC 2488 by broth microdilution method; procedure, shortened: as §1
Aspergillus niger = assay: Antifungal activity against Aspergillus niger MTCC 282 by broth microdilution method
Candida albicans = assay: Antifungal activity against Candida albicans MTCC 227 by broth microdilution method
[2] = test system: Mycobacterium tuberculosis; assay: Antimycobacterial activity against Mycobacterium tuberculosis H37Rv after up to 28 days; conditions: 672 h
Procedure, shortened: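 Lowenstein-Jensen agar dilution against M. tuberculosis H37Rv. Compounds were made up as 2000 µg/ml DMSO stocks and added to liquid L.J. medium at primary levels of 1000, 500 and 250 µg/ml and secondary levels of 200–3.25 µg/ml. The medium was inspissated, held 24 h at 37 °C, then streaked with bacilli from saline suspension. Growth was read at 12, 22 and 28 days against drug-free controls. MIC was the lowest concentration giving no colonies or fewer than 20.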

Aspergillus clavatus = assay: Antifungal activity against Aspergillus clavatus MTCC 1323 by broth microdilution method
Staphylococcus aureus = assay: Antibacterial activity against Staphylococcus aureus MTCC 96 by broth microdilution method; procedure, shortened: as §1

For `NNc1nc2ccc(F)cc2s1`, the MIC (Escherichia coli) was 250 µg/mL (≈ 1360 µM), the “inhibition (INH)” value [1] was 98% and the MIC (Streptococcus pyogenes) was 250 µg/mL (≈ 1360 µM). It also gave an MIC (Pseudomonas aeruginosa) of 250 µg/mL (≈ 1360 µM), an MIC (Aspergillus niger) greater than 1000 µg/mL and an MIC (Candida albicans) of 250 µg/mL (≈ 1360 µM). For the same compound, the MIC [2] was 250 µg/mL (≈ 1360 µM), the MIC (Aspergillus clavatus) was greater than 1000 µg/mL and the MIC (Staphylococcus aureus) was 500 µg/mL (≈ 2730 µM).
`NNc1nc2ccc(Br)cc2s1` was tested, and the MIC (Escherichia coli) was 500 µg/mL (≈ 2050 µM), the “inhibition (INH)” value [1] was 97% and the MIC (Streptococcus pyogenes) was 500 µg/mL (≈ 2050 µM). It also gave an MIC (Pseudomonas aeruginosa) of 500 µg/mL (≈ 2050 µM), an MIC (Aspergillus niger) of 500 µg/mL (≈ 2050 µM) and an MIC (Candida albicans) of 500 µg/mL (≈ 2050 µM). For the same compound, the MIC [2] was 500 µg/mL (≈ 2050 µM), the MIC (Aspergillus clavatus) was 500 µg/mL (≈ 2050 µM) and the MIC (Staphylococcus aureus) was 250 µg/mL (≈ 1020 µM).
`NNc1nc2ccc([N+](=O)[O-])cc2s1` was tested, and the MIC (Escherichia coli) was 250 µg/mL (≈ 1190 µM), the “inhibition (INH)” value [1] was 99% and the MIC (Streptococcus pyogenes) was 500 µg/mL (≈ 2380 µM). The MIC (Pseudomonas aeruginosa) was 250 µg/mL (≈ 1190 µM), the MIC (Aspergillus niger) was 500 µg/mL (≈ 2380 µM) and the MIC (Candida albicans) was 500 µg/mL (≈ 2380 µM). For the same compound, the MIC [2] was 250 µg/mL (≈ 1190 µM), the MIC (Aspergillus clavatus) was 1000 µg/mL (≈ 4760 µM) and the MIC (Staphylococcus aureus) was 500 µg/mL (≈ 2380 µM).
With `Cc1ccc2nc(NN)sc2c1` the MIC (Escherichia coli) was 100 µg/mL (≈ 558 µM), the “inhibition (INH)” value [1] was 98% and the MIC (Streptococcus pyogenes) was 250 µg/mL (≈ 1390 µM). The MIC (Pseudomonas aeruginosa) was 500 µg/mL (≈ 2790 µM), the MIC (Aspergillus niger) was 1000 µg/mL (≈ 5580 µM) and the MIC (Candida albicans) was 250 µg/mL (≈ 1390 µM). For the same compound, the MIC [2] was 1000 µg/mL (≈ 5580 µM), the MIC (Aspergillus clavatus) was greater than 1000 µg/mL and the MIC (Staphylococcus aureus) was 250 µg/mL (≈ 1390 µM).
In the case of `COc1ccc2nc(NN)sc2c1`, the MIC (Escherichia coli) is reported as 62.5 µg/mL (≈ 320 µM), the “inhibition (INH)” value [1] is reported as 99% and the MIC (Streptococcus pyogenes) is reported as 250 µg/mL (≈ 1280 µM). The MIC (Pseudomonas aeruginosa) was 125 µg/mL (≈ 640 µM), the MIC (Aspergillus niger) was 500 µg/mL (≈ 2560 µM) and the MIC (Candida albicans) was 500 µg/mL (≈ 2560 µM). It also gave an MIC [2] of 50 µg/mL (≈ 256 µM), an MIC (Aspergillus clavatus) of 250 µg/mL (≈ 1280 µM) and an MIC (Staphylococcus aureus) of 200 µg/mL (≈ 1020 µM).
`NNc1nc2ccc(Cl)cc2s1` was tested, and the MIC (Escherichia coli) was 100 µg/mL (≈ 501 µM), the “inhibition (INH)” value [1] was 99% and the MIC (Streptococcus pyogenes) was 500 µg/mL (≈ 2500 µM). It also gave an MIC (Pseudomonas aeruginosa) of 125 µg/mL (≈ 626 µM), an MIC (Aspergillus niger) of 200 µg/mL (≈ 1000 µM) and an MIC (Candida albicans) of 250 µg/mL (≈ 1250 µM). For the same compound, the MIC [2] was 200 µg/mL (≈ 1000 µM), the MIC (Aspergillus clavatus) was 250 µg/mL (≈ 1250 µM) and the MIC (Staphylococcus aureus) was 500 µg/mL (≈ 2500 µM).
`Cc1cccc2sc(NN)nc12` was tested, and the MIC (Escherichia coli) was 250 µg/mL (≈ 1390 µM), the “inhibition (INH)” value [1] was 98% and the MIC (Streptococcus pyogenes) was 500 µg/mL (≈ 2790 µM). The MIC (Pseudomonas aeruginosa) was 250 µg/mL (≈ 1390 µM), the MIC (Aspergillus niger) was 250 µg/mL (≈ 1390 µM) and the MIC (Candida albicans) was 500 µg/mL (≈ 2790 µM). For the same compound, the MIC [2] was 500 µg/mL (≈ 2790 µM), the MIC (Aspergillus clavatus) was 200 µg/mL (≈ 1120 µM) and the MIC (Staphylococcus aureus) was 500 µg/mL (≈ 2790 µM).
`NNc1nc2c([N+](=O)[O-])cccc2s1` was tested, and the MIC (Escherichia coli) was 500 µg/mL (≈ 2380 µM), the “inhibition (INH)” value [1] was 98% and the MIC (Streptococcus pyogenes) was 250 µg/mL (≈ 1190 µM). It also gave an MIC (Pseudomonas aeruginosa) of 250 µg/mL (≈ 1190 µM), an MIC (Aspergillus niger) of 250 µg/mL (≈ 1190 µM) and an MIC (Candida albicans) of 200 µg/mL (≈ 951 µM). The MIC [2] was 500 µg/mL (≈ 2380 µM), the MIC (Aspergillus clavatus) was 200 µg/mL (≈ 951 µM) and the MIC (Staphylococcus aureus) was 500 µg/mL (≈ 2380 µM).
With `NNc1nc2cc(Cl)c(Cl)cc2s1` the MIC (Escherichia coli) was 100 µg/mL (≈ 427 µM), the “inhibition (INH)” value [1] was 99% and the MIC (Streptococcus pyogenes) was 500 µg/mL (≈ 2140 µM). It also gave an MIC (Pseudomonas aeruginosa) of 125 µg/mL (≈ 534 µM), an MIC (Aspergillus niger) of 500 µg/mL (≈ 2140 µM) and an MIC (Candida albicans) of 500 µg/mL (≈ 2140 µM). The MIC [2] was 250 µg/mL (≈ 1070 µM), the MIC (Aspergillus clavatus) was 1000 µg/mL (≈ 4270 µM) and the MIC (Staphylococcus aureus) was 250 µg/mL (≈ 1070 µM).
`NNc1nc2c(Cl)cccc2s1` was tested, and the MIC (Escherichia coli) was 250 µg/mL (≈ 1250 µM), the “inhibition (INH)” value [1] was 99% and the MIC (Streptococcus pyogenes) was 500 µg/mL (≈ 2500 µM). It also gave an MIC (Pseudomonas aeruginosa) of 250 µg/mL (≈ 1250 µM), an MIC (Aspergillus niger) of 500 µg/mL (≈ 2500 µM) and an MIC (Candida albicans) of 1000 µg/mL (≈ 5010 µM). It also gave an MIC [2] of 100 µg/mL (≈ 501 µM), an MIC (Aspergillus clavatus) of 500 µg/mL (≈ 2500 µM) and an MIC (Staphylococcus aureus) of 500 µg/mL (≈ 2500 µM).
`Cc1ccc(-c2nnc(-c3cccnc3)o2)cc1` was tested, and the MIC (Escherichia coli) was 250 µg/mL (≈ 1050 µM), the “inhibition (INH)” value [1] was 98% and the MIC (Streptococcus pyogenes) was 250 µg/mL (≈ 1050 µM). It also gave an MIC (Pseudomonas aeruginosa) of 100 µg/mL (≈ 421 µM), an MIC (Aspergillus niger) of 500 µg/mL (≈ 2110 µM) and an MIC (Candida albicans) of 1000 µg/mL (≈ 4210 µM). The MIC [2] was 500 µg/mL (≈ 2110 µM), the MIC (Aspergillus clavatus) was 500 µg/mL (≈ 2110 µM) and the MIC (Staphylococcus aureus) was 100 µg/mL (≈ 421 µM).
For `Cc1ccc(-c2nnc(-c3cccnc3)n2Nc2nc3ccc(F)cc3s2)cc1`, the MIC (Escherichia coli) was 250 µg/mL (≈ 621 µM), the “inhibition (INH)” value [1] was 98% and the MIC (Streptococcus pyogenes) was 100 µg/mL (≈ 248 µM). It also gave an MIC (Pseudomonas aeruginosa) of 250 µg/mL (≈ 621 µM), an MIC (Aspergillus niger) of 500 µg/mL (≈ 1240 µM) and an MIC (Candida albicans) of 500 µg/mL (≈ 1240 µM). The MIC [2] was 200 µg/mL (≈ 497 µM), the MIC (Aspergillus clavatus) was 250 µg/mL (≈ 621 µM) and the MIC (Staphylococcus aureus) was 125 µg/mL (≈ 311 µM).
